Test results reported in ChEMBL document CHEMBL1921783, “Hypoxia activated prodrugs of a 9-aza-anthrapyrazole derivative that has promising anticancer activity” (J Med Chem, 2011).
Structures can show the parent of a compound that is named as a salt. Active and inactive are the calls of the source. The rule behind the calls is not given here.

What was measured:
[1] = tested on: MCF7; assay: Cytotoxicity against doxorubicin-sensitive human MCF7 cells under hypoxic condition assessed as growth inhibition after 74 hrs by sulforhodamine B assay; type: functional, cell-based; details: MCF7, 74 h
Outline: (§1)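 Cells grown in 96-well plates for 74 h across a range of test concentrations; growth measured by sulforhodamine B staining and IC50 taken as 50% inhibition of growth. Hypoxic arm held in an anaerobic chamber flushed with 95% N2/5% CO2; oxic arm in oxygen-rich conditions.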

[2] = tested on: LoVo; assay: Cytotoxicity against human LoVo cells under oxic condition assessed as growth inhibition after 74 hrs by sulforhodamine B assay; type: functional, cell-based; outline: as §1
[3] = tested on: MCF7; assay: Cytotoxicity against doxorubicin-resistant human MCF7 cells under oxic condition assessed as growth inhibition after 74 hrs by sulforhodamine B assay; type: functional, cell-based; details: MCF7, 74 h; outline: as §1
[4] = tested on: LoVo; assay: Cytotoxicity against human LoVo cells under hypoxic condition assessed as growth inhibition after 74 hrs by sulforhodamine B assay; type: functional, cell-based; outline: as §1
[5] = target: Nucleic Acid; assay: Displacement of ethidium bromide from DNA by fluorometric analysis; type: nucleic-acid assay
Outline: (§2)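 Fluorescence read-out of ethidium bromide displacement from DNA; IC50 is concentration reducing ethidium bromide binding by 50%; tested up to 50 μM.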

[6] = tested on: MCF7; assay: Cytotoxicity against doxorubicin-sensitive human MCF7 cells under oxic condition assessed as growth inhibition after 74 hrs by sulforhodamine B assay; type: functional, cell-based; details: MCF7, 74 h; outline: as §1
[7] = tested on: MCF7; assay: Cytotoxicity against doxorubicin-resistant human MCF7 cells under hypoxic condition assessed as growth inhibition after 74 hrs by sulforhodamine B assay; type: functional, cell-based; details: MCF7, 74 h; outline: as §1
[8] = tested on: Nucleic Acid; assay: Binding affinity to DNA assessed as bathochromic shift by UV-spectroscopic analysis with compound pretreatment with CYP450; type: nucleic-acid assay
Outline: (§3)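 UV absorbance scans of compound recorded with sequentially increasing DNA concentrations; binding judged from hypochromicity and bathochromic shift. CYP450 pretreatment where applicable: incubation with rat liver S-9 fraction in 1% O2, 2 h, 37 °C, proteins precipitated with ethanol, supernatant after centrifugation used.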

[9] = tested on: Nucleic Acid; assay: Displacement of ethidium bromide from DNA at 50 uM by fluorometric analysis; type: nucleic-acid assay; outline: as §2
[10] = tested on: Nucleic Acid; assay: Binding affinity to DNA assessed as increase in hypochromicity by UV-spectroscopic analysis without compound pretreatment with CYP450; type: nucleic-acid assay; outline: as §3
[11] = tested on: Nucleic Acid; assay: Binding affinity to DNA assessed as increase in hypochromicity by UV-spectroscopic analysis with compound pretreatment with CYP450; type: nucleic-acid assay; outline: as §3
[12] = target: DNA topoisomerase 2-alpha (Homo sapiens) (UniProt P11388); assay: Inhibition of DNA topoisomerase 2-mediated DNA fragmentation at 10 uM pretreated with 1% O2 for 2 hrs measured by gel electrophoresis analysis
Sequence of DNA topoisomerase 2-alpha (Homo sapiens) (P11388 whole entry, the tested form may be a part): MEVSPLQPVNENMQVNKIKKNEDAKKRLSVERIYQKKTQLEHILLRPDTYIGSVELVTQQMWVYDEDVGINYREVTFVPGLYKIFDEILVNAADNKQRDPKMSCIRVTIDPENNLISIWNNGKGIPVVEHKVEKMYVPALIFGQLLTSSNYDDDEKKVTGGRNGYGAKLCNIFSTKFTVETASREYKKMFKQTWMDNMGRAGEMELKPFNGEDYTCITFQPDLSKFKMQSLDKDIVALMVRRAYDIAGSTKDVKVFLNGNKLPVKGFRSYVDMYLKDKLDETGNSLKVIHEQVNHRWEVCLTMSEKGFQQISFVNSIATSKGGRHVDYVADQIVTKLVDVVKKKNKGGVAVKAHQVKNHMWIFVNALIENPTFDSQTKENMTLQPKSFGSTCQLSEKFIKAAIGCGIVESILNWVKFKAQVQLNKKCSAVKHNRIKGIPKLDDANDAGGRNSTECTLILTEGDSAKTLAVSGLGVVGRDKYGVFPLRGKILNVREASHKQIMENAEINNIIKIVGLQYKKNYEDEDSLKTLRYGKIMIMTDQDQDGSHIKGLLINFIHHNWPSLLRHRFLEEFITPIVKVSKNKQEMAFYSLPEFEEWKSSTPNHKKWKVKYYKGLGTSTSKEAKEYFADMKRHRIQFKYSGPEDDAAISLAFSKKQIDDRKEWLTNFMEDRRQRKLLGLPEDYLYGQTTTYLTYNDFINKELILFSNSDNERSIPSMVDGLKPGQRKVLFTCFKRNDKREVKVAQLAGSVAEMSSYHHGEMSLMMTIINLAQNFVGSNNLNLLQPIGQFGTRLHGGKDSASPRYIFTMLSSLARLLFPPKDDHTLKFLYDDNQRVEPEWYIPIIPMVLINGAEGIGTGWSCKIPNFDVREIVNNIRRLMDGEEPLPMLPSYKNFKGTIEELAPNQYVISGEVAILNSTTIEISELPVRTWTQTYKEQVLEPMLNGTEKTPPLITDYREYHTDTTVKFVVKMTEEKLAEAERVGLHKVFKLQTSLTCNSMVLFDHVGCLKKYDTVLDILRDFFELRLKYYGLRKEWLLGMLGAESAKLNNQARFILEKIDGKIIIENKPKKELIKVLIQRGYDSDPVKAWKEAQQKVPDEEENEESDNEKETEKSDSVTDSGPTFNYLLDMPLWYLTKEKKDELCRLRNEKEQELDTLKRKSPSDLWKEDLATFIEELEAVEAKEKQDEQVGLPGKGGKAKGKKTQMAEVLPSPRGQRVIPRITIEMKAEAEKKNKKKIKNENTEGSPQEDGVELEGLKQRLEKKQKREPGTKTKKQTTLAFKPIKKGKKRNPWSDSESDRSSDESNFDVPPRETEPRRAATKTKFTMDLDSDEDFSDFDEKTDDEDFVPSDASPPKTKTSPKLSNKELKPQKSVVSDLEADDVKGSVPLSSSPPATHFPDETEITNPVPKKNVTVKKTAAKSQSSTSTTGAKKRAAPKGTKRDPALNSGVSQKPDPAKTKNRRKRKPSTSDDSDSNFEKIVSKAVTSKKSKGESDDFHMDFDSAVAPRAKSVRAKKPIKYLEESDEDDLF
Outline: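 Before the Topo II assay, compound incubated with rat liver S-9 fraction in 1% O2 or normal air for 2 h at 37 °C. Proteins were precipitated with ethanol and the sample centrifuged; the supernatant was then tested for inhibition of Topo II DNA fragmentation by gel electrophoresis.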

[13] = target: DNA topoisomerase 2-alpha (Homo sapiens) (UniProt P11388); assay: Inhibition of DNA topoisomerase 2-mediated DNA fragmentation at 50 uM by gel electrophoresis analysis
Outline: (§4)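 Topo II incubated with DNA and compound; products resolved by gel electrophoresis, with intact DNA as a single band and Topo II fragmentation giving multiple bands.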

[14] = target: DNA topoisomerase 2-alpha (Homo sapiens) (UniProt P11388); assay: Inhibition of DNA topoisomerase 2-mediated DNA fragmentation at 10 uM by gel electrophoresis analysis; outline: as §4

Activity [8]	Activity [9]	Activity [10]	Activity [11]	inhibition [12]	inhibition [13]	inhibition [14]	Compound	IC50 [1] [µM]	IC50 [2] [µM]	IC50 [3] [µM]	IC50 [4] [µM]	IC50 [5] [µM]	IC50 [6] [µM]	IC50 [7] [µM]
–	–	–	–	–	–	–	O=C1c2c(O)ccc(O)c2C(=O)c2c(NCCNCCO)ccc(NCCNCCO)c21 [MITOXANTRONE HYDROCHLORIDE]	1	0.1	4.7	0.9	4.5	0.1	> 10
Active	inactive	inactive	Active	Active	inactive	–	C[N+](C)([O-])CCNc1ccc2c3c(nn2CC[N+](C)(C)[O-])-c2cnccc2C(=O)c13	5	> 25	> 25	1.5	–	> 25	1.3
–	–	–	–	Active	–	Active	CN(C)CCNc1ccc2c3c(nn2CCN(C)C)-c2cnccc2C(=O)c13	4	1.3	1	3.3	6.8	0.9	1.2
